# TRPC4 potent: positive allosteric modulators of TRPC4, primary screen, cell-based, mouse TRPC4beta, HEK293 mu-opioid, Fluo-4 calcium | DAMGO EC20, Fluo-4 Ca2+ flux; stronger effect = higher value | B-score at 10 µM | 310,000 compounds, 0.42% hits;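 active means B-score of calcium response area above 5 SD of library B-scores, with initial fluorescence ratio within 5 SD of library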;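 further: B-score of integrated fluorescence ratio over time as area under calcium response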
# Target sequence (Q9QUQ5 whole entry, looked up): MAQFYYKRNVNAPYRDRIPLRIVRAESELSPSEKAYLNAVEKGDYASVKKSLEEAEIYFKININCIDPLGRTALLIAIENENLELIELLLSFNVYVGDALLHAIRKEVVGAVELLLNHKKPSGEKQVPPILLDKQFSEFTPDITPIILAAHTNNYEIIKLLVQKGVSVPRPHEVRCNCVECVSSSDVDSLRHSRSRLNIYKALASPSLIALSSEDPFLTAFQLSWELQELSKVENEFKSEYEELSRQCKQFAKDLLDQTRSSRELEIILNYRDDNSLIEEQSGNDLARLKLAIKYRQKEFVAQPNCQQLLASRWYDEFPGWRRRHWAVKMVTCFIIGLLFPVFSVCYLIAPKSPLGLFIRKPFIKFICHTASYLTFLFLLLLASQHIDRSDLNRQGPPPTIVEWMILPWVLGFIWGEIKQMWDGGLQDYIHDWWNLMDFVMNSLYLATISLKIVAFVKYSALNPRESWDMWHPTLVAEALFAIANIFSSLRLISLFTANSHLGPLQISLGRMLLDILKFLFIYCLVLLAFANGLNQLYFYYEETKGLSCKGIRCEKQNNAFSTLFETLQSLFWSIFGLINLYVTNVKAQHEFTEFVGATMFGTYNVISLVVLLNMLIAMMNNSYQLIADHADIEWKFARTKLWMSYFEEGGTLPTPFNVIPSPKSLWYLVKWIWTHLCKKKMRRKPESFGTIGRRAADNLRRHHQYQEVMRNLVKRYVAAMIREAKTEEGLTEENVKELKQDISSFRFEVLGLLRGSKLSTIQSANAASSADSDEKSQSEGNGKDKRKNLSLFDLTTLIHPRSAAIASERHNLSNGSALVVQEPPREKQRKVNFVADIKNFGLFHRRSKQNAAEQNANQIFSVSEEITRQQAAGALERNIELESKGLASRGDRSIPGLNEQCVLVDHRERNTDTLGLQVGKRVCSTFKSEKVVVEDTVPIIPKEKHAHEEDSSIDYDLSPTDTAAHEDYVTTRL
# Kir21 inh: inhibitors of mouse Kir2.1 inward-rectifier potassium channel. B-score at 10 µM. 310,000 compounds, 0.85% hits. HEK293-Kir2.1, FluxOR thallium flux fluorescence; stronger effect = lower value. Inward rectifier potassium channel 2 (Mus musculus), P35561;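 active means fluorescence ratio B-score at or below minus 3 SD of library scores, with starting-brightness B-score within 2 SD, cut at about -4.2 in these data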;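 further: channel flux triggered by added potassium and thallium sulfate stimulus; B-score of peak minus minimum fluorescence over baseline after thallium stimulus; more negative B-score means stronger Kir2.1 block with less thallium influx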
# TRPC4 inh: inhibitors of mouse TRPC4 channel, primary screen, Fluo4 calcium, HEK293 TRPC4beta/mu-opioid cells | Short transient receptor potential channel 4 (Mus musculus), Q9QUQ5 | DAMGO-evoked Fluo4 calcium flux; stronger effect = lower value | B-score at 10 µM | 300,000 compounds, 0.39% hits | AID 2247, 2010;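 active means B-score over 3 SD under the library average, no early fluorescence shift, positive overall ratio signal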
#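 Material: HEK293 cells with stable TRPC4beta plus mu-opioid receptor expression; probe or stimulus: DAMGO in two steps, submaximal then maximal; technique: Fluo4 calcium fluorescence by kinetic imaging, 5 s 1 Hz baseline; measure: integrated fluorescence ratio relative to baseline, converted to per-well B score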
# TRPC6 inhibitor: mouse TRPC6 channel inhibitors, primary screen, cell-based, HEK293, membrane potential dye. 310,000 compounds, 1.1% hits. B-score at 10 µM. ACh-evoked depolarization; stronger effect = lower value;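 active means B-score under library mean minus 3 SD, initial fluorescence not abnormally high, positive integrated signal ratio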;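 further: B-score derived from integrated fluorescence ratio over the kinetic read; more negative B-score means stronger inhibition of depolarization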
# TRPC4 act: activators of mouse TRPC4 channel, primary screen, Fluo4 calcium, HEK293 TRPC4beta/mu-opioid cells | Short transient receptor potential channel 4 (Mus musculus), Q9QUQ5 | Fluo4 calcium fluorescence; stronger effect = higher value | B-score at 10 µM | 310,000 compounds, 0.49% hits;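 active means B-score above 5 SD of library B-scores, and initial fluorescence ratio not above library mean plus 5 SD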;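 further: positive B-score marks a calcium rise read as TRPC4 activation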
#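 Assay system: HEK293 stable line with TRPC4beta plus mu-opioid receptor. Times: dye 45 min RT, read 110 s. Measured by: kinetic Fluo4 calcium fluorescence. Measure: B score of integrated ratio. Controls: assay buffer as low control, maximal DAMGO as high control.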
# TRPC6 act: mouse TRPC6 channel activators, primary screen, cell-based, HEK293, membrane potential dye. Short transient receptor potential channel 6 (Mus musculus), Q61143. HEK293-TRPC6 membrane potential dye fluorescence; stronger effect = higher value. B-score at 10 µM. 310,000 compounds, 0.13% hits;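 active means B-score of the integrated fluorescence ratio above library mean plus 3 SD, and starting fluorescence ratio within library mean plus 5 SD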;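 further: higher score means more depolarization so channel activation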
# TRPC4 sel inh 2: mouse TRPC4 off-target activity of TRPC6 inhibitors, second screen. shares compounds with TRPC6 inhibitor. HEK293 TRPC4/MOR, membrane potential dye fluorescence; channel activated by saturating DAMGO dose. inhibition, % at 10 µM. 920 compounds, 42% hits. AID 2776;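 active means compounds whose fluorescence signal differed from control wells by over 3 SD, either direction, in both duplicate plates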
# TRPC4 spec: mouse TRPC4 modulation by TRPC6 hits, confirmation, selectivity assay for TRPC6 inhibitor project, cell-based, HEK293 TRPC4/mu-opioid, membrane potential dye; shares compounds with TRPC6 inhibitor; membrane potential fluorescence; activity change, negative = inhibition, % at 10 µM; 920 compounds, 61% hits; AID 2777, 2010;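 active means rise or fall in signal beyond 3 SD of buffer-only wells in both replicate plates, either sign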;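 further: integrated kinetic ratio of fluorescence range over baseline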
# HEK293 MPD ctr 2-1: nonspecific membrane potential effects, parental HEK293, confirmation, counter-screen for TRPC6 inhibitor project, cell-based, second counter screen; 920 compounds, 31% hits; parental HEK293 membrane potential dye fluorescence; maximal acetylcholine challenge after compound addition; shares compounds with TRPC6 inhibitor; signal change vs control, % at 10 µM;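 active means membrane potential signal moving either way by over 3 SD of the maximum-effect control, in both duplicate plates, meaning non-specific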
# HEK293 MPD ctr-1: membrane potential modulation in parental HEK293, confirmation, counter-screen for TRPC6 inhibitor project, cell-based | shares compounds with TRPC6 inhibitor | parental HEK293 membrane potential dye fluorescence | membrane potential signal change, % at 10 µM | 920 compounds, 60% hits | AID 2780, 2010;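 active means membrane potential signal shifting up or down by more than 3 SD of buffer-only wells, on both duplicate plates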
# HEK293 MPD ctr-2: parental HEK293 membrane potential modulation, confirmation, counter-screen for TRPC6 modulator project, cell-based; shares compounds with TRPC6 inhibitor; membrane potential dye fluorescence; membrane potential signal change, % at 10 µM; 2,400 compounds, 51% hits; AID 488924, 2010;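 active means membrane potential signal moves up or down beyond 5 SD from buffer-only wells, on both duplicate plates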
# HEK293 MPD ctr 2-2: parental HEK293 nonspecific activity of TRPC6 modulators, second screen | inhibition, % at 10 µM | shares compounds with TRPC6 inhibitor | 2,400 compounds, 14% hits | membrane potential dye fluorescence; after compound, maximal acetylcholine stimulation | AID 488926;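 active means membrane potential signal drops by more than 5 SD from the mean control signal, in both duplicate plates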;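 further: plate controls were acetylcholine ECmax control wells for no effect and buffer only wells for full effect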
# TRPC4/MOR mod: TRPC4 modulation by TRPC6 hit compounds, confirmation, selectivity assay for TRPC6 modulator project, cell-based, HEK293 TRPC4/mu-opioid, membrane potential dye, mouse | shares compounds with TRPC6 inhibitor | membrane potential fluorescence | percent change from control (negative = decrease, positive = increase), % at 10 µM | 2,400 compounds, 69% hits | AID 488927, 2010;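 active means membrane potential signal moved up or down beyond 5 SD of buffer control wells, in both duplicate plates, actives on both sides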;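 further: plate controls were assay buffer wells for no effect and DAMGO maximal-effect wells for full effect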
# TRPC4 ctr inh 2: second check of whether TRPC6 modulators also affect mouse TRPC4. inhibition, % at 10 µM. shares compounds with TRPC6 inhibitor. HEK293 TRPC4/mu-opioid, membrane potential dye fluorescence; stimulated with maximal-effect DAMGO. 2,400 compounds, 55% hits;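 active means drop in membrane potential signal beyond 5 SD of the control wells in both duplicate plates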;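 further: TRPC4 counter screen for TRPC6 hits run under conditions tuned for TRPC6 not TRPC4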
# TRPC6 inh conf: mouse TRPC6 channel inhibitors, confirmation, HEK293 cells, membrane potential dye, duplicate. 3,300 compounds, 43% hits. inhibition, % at 10 µM. shares compounds with TRPC6 inhibitor. ACh-evoked depolarization. AID 488960, 2010;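 active means fluorescence ratio falls more than 5 SD below the full-stimulation control mean, in both duplicate runs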;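 further: integrated fluorescence ratio of peak minus minimum over baseline after agonist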
# TRPC6 act confirm: mouse TRPC6 channel activators, confirmation, HEK293 cells, membrane potential dye, duplicate. shares compounds with TRPC6 inhibitor. HEK293-TRPC6 membrane potential dye fluorescence, FDSS. activation, % at 10 µM. 2,800 compounds, 11% hits. AID 488961, 2010;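 active means ratio signal rise beyond 5 SD above unstimulated control wells' mean, seen in both duplicate runs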;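 further: plate controls were buffer EC0 wells for no effect and acetylcholine ECmax response for full effect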
# * = called active by the depositor; i = inactive; x = no result shown. In the library only some 2.9% were active in any assay of this set; here they are far more common.
SMILES,TRPC4 potent,Kir21 inh,TRPC4 inh,TRPC6 inhibitor,TRPC4 act,TRPC6 act,TRPC4 sel inh 2,TRPC4 spec,HEK293 MPD ctr 2-1,HEK293 MPD ctr-1,HEK293 MPD ctr-2,HEK293 MPD ctr 2-2,TRPC4/MOR mod,TRPC4 ctr inh 2,TRPC6 inh conf,TRPC6 act confirm
CC(=O)Nc1sc(/C(C#N)=C/c2ccc(Cl)c(Cl)c2)nc1-c1ccc(C)cc1,i,-0.62,i,i,i,13*,x,x,x,x,254%*,i,46%*,i,i,76%*
C=CCc1cc(Cl)ccc1OCCN(C)C,i,-0.08,x,-5*,i,i,x,x,x,x,i,i,8.0%*,i,i,i
C/C(=N\NC(=O)c1c(C)nc2ccccn12)c1ccco1,i,-0.8,i,-5.7*,i,i,x,x,x,x,-309%*,i,-60%*,36%*,50%*,i
Cc1ccc(Nc2c(-c3ccccc3O)nc3cnccn23)cc1,i,1.8,i,-6.6*,i,i,x,x,x,x,i,i,-11%*,68%*,i,i
COC(=O)c1ccccc1NC(=S)N(Cc1ccc2c(c1)OCO2)Cc1cc2cc(OC)ccc2[nH]c1=O,i,-1,i,i,i,i,x,x,x,x,x,x,x,x,x,x
CCOC(=O)c1c(N2C(=O)CC(Sc3ccccc3C(=O)O)C2=O)sc2c1CCCC2 (stereo not drawn),i,-0.17,i,i,i,18*,x,x,x,x,147%*,i,8.0%*,i,i,120%*

# Source: PubChem BioAssay (Johns Hopkins Ion Channel Center)
